Measurements as given in ChEMBL document CHEMBL3352556, “Neural cell activation by phenolic compounds from the Siberian larch (Larix sibirica)” (J Nat Prod, 2014).
The source made the active and inactive calls. The rule behind the calls is not given here.

Columns and labels:
[1] = Cytotoxicity against C57BL/6J mouse primary cerebellar neurons assessed as reduction in cell viability at 1 uM after 24 hrs by microscopy
Mus musculus [2] = species on record: Mus musculus; test: Induction of neurite outgrowth in C57BL/6J mouse motoneurons at 1 to 200 nM after 24 hrs by microscopy; type: functional
In short: (§1)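 Motoneurons came from spinal cords of E14.5 mice, were seeded at 1.25 × 10^4 cells/well on poly-L-ornithine and cultured serum-free. Compound was added 1 h after seeding (0.1% DMSO final; DMSO control) and cells were fixed at 24 h. Neurite length was measured microscopically. Duplicates, ≥100 cells per treatment, 3 independent experiments, mean ± SEM.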

Mus musculus [3] = species on record: Mus musculus; test: Induction of neurite outgrowth in C57BL/6J mouse motoneurons at 500 nM after 24 hrs by microscopy; type: functional; in short: as §1
[4] = Induction of migration of C57BL/6J mouse cerebellar primary neuron at 100 nM after 48 hrs by microscopy relative to DMSO-treated control; type: functional
[5] = Induction of migration of C57BL/6J mouse cerebellar primary neuron assessed as cell population migrating to 1- 150 um at 100 nM after 48 hrs by microscopy (reference value: 72 %); type: functional
[6] = Induction of migration of C57BL/6J mouse cerebellar primary neuron assessed as cell population migrating to 151- 300 um at 100 nM after 48 hrs by microscopy (reference value: 25 %); type: functional
[7] = Induction of migration of C57BL/6J mouse cerebellar primary neuron assessed as cell population migrating to >301 um at 100 nM after 48 hrs by microscopy (reference value: 3 %); type: functional
Schwann [8] = test: Stimulation of process formation/elongation of C57BL/6J mouse Schwann cells after 24 hrs by microscopy; type: functional, cell-based
In short: (§2)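 Schwann cells from dorsal root ganglia of 6- to 8-day-old mice were seeded at 1.25 × 10^4 cells/well on PLL and cultured serum-free. Compound (0.1% DMSO final; DMSO control) was added 1 h after seeding and cells were fixed at 24 h. Process length was measured microscopically. Duplicates, ≥100 cells per treatment, 3 independent experiments, mean ± SEM.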

[9] = Stimulation of process formation/elongation of C57BL/6J mouse Schwann cells at 100 pM to 100 nM after 24 hrs by microscopy relative to DMSO-treated control; type: functional; in short: as §2
Schwann [10] = test: Stimulation of process formation/elongation of C57BL/6J mouse Schwann cells at 1 uM after 24 hrs by microscopy; type: functional, cell-based; in short: as §2
[11] = Cytotoxicity against C57BL/6J mouse Schwann cells at 1 uM after 24 hrs by microscopy; type: cell-based
Astrocyte = test: Reduction in migration of C57BL/6J mouse brain astrocytes assessed as distance of migration at 100 nM after 8 to 48 hrs by scratch injury assay (reference value: 700 um); type: functional
Mus musculus [12] = species on record: Mus musculus; test: Induction of neurite outgrowth in C57BL/6J mouse primary cerebellar neurons after 24 hrs by microscopy; type: functional
In short: (§3)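 Cerebellar granule neurons from 6- to 8-day-old mice were plated at 2.5 × 10^4 cells/well on PLL in defined serum-free medium. Compound (100 pM–1 μM; 0.1% DMSO final, DMSO control) was added 1 h post-seeding and cells were fixed at 24 h. Neurite length was measured by microscopy. Duplicates, ≥100 cells per treatment, 3 independent experiments, mean ± SEM.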

[13] = Induction of neurite outgrowth in C57BL/6J mouse primary cerebellar neurons at 100 nM after 24 hrs by microscopy relative to DMSO-treated control; type: functional; in short: as §3
[14] = Induction of neurite outgrowth in C57BL/6J mouse dorsal root ganglion neurons at 100 nM after 24 hrs by microscopy relative to DMSO-treated control; type: functional, DRG neuron
In short: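 Dorsal root ganglion neurons from 6- to 8-day-old mice were seeded at 1.25 × 10^4 cells/well on PLL in serum-free culture. 100 nM compound (0.1% DMSO final) was added 1 h after seeding. Cells were fixed after 24 h and neurite length was measured by microscopy versus DMSO control. Duplicates, ≥100 cells per treatment, 3 independent experiments, mean ± SEM.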

Row | Structure (SMILES) | Activity [1] | Activity (Mus musculus [2]) | Activity (Mus musculus [3]) | fold change (FC) [4] | Activity [5] | Activity [6] | Activity [7] | Activity (Schwann [8]) | fold change (FC) [9] | Activity (Schwann [10]) | Activity [11] | Activity (Astrocyte) | Activity (Mus musculus [12]) | fold change (FC) [13] | fold change (FC) [14]
1 | COc1cc([C@H]2c3cc(O)c(OC)cc3C[C@@H](CO)[C@@H]2CO)ccc1O [ISOLARICIRESINOL] | Non-toxic | Active | inactive | 1.2 | 68% | 24% | 8% | Dose-dependent effect | 1.8 | inactive | Non-toxic | 500 µm | Dose-dependent effect | 1.6 | –
2 | O=C1c2c(O)cc(O)cc2O[C@H](c2ccc(O)c(O)c2)[C@H]1O [(+)-TAXIFOLIN] | Non-toxic | Active | inactive | 1.4 | 59% | 29% | 12% | Dose-dependent effect | 1.9 | inactive | Non-toxic | 500 µm | Dose-dependent effect | 1.6 | 1.7
3 | COc1cc(C[C@@H](CO)[C@H](CO)Cc2ccc(O)c(OC)c2)ccc1O [(+)-SECOISOLARICIRESINOL] | Non-toxic | Active | inactive | 1.2 | 65% | 27% | 8% | Dose-dependent effect | 1.8 | inactive | Non-toxic | 500 µm | Dose-dependent effect | 1.6 | –
